In brackets after ≈: the same amount, converted by molar mass. Activity calls are given as the source filed them.
Tests used:
HepG2 = assay: Cytotoxicity against human HepG2 cells assessed as reduction in cell viability incubated for 2 days prior to compound washout followed by compound redosing and measured after 2 days by XTT assay; format: cell-based; settings: hepg2, 48 h
Hepatitis B virus [1] = assay: Antiviral activity against HBV infected in human HepAD38 cells assessed as reduction in total DNA production incubated for 2 days prior to compound washout followed by compound redosing and measured after 2 days by dot-blot analysis; format: functional, organism-based
Summary of the method: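 HepAD38 cells seeded at 3 × 10^4/well in tetracycline medium; next day washed twice with PBS and given tet-free complete medium with 2-fold serial dilutions, 1% final DMSO, replaced with fresh compound medium after 2 days. After 2 more days cells lysed (NP-40), DNA alkali-denatured, dot-blotted, probed with DIG-labelled HBV probe; chemiluminescence densitometry, variable-slope fit; mean ± SD of ≥2 experiments.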

Hepatitis B virus [2] = assay: Binding affinity to HBV dimeric capsid protein C150 mutant expressed in Escherichia coli BL21 (DE3) at 20 uM by Sypro orange staining based RT-PCR analysis
[3] = Protein binding in human plasma at 5 uM incubated for 5 hrs by LC-MS/MS-based equilibrium dialysis method; format: ADME, cell-free
Summary of the method: (§1)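 Equilibrium dialysis in duplicate: compound spiked at 5 μM into normal human or mouse plasma, dialyzed against DPBS 5 h at 37 °C; both chambers sampled and quenched in acetonitrile with internal standard; LC-MS/MS gives percent bound.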

[4] = Intrinsic clearance in human liver microsomes assessed as glucuronidation per mg protein at 1 uM in presence of UDPGA by LC-MS/MS analysis; format: ADME, Microsome
Summary of the method: (§2)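 Glucuronidation: typically 1 μM compound with 0.5 mg/mL microsomal protein, alamethicin 50 μg/mg protein, 1 mM MgCl2, 5 mM UDPGA in 0.1 M potassium phosphate pH 7.4, 37 °C; timed aliquots quenched in acetonitrile; LC-MS/MS gives CLint (μl/min/mg protein); triplicate; 7-hydroxycoumarin positive control.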

[5] = Intrinsic clearance in mouse liver microsomes assessed as glucuronidation per mg protein at 1 uM in presence of UDPGA by LC-MS/MS analysis; format: ADME, Microsome; summary of the method: as §2
[6] = Stability in Dulbecco's phosphate buffered saline assessed as parent compound remaining at 1 uM after 24 hrs by LC-MS/MS analysis; format: physicochemical; settings: read-out: Stability
Summary of the method: (§3)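 Compound, typically 1 μM final, incubated in DPBS at 37 °C in triplicate; samples at 0, 1, 3, 6, 24 h quenched with 3 volumes acetonitrile containing internal standard; parent measured by LC-MS/MS.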

[7] = Thermodynamic aqueous solubility in Dulbecco's phosphate buffered saline using solid sample incubated for 72 hrs under shaking condition by LC-MS/MS analysis; format: physicochemical; settings: read-out: Therm_solubility
[8] = Half life in human plasma at 1 uM by LC-MS/MS analysis; format: ADME, cell-free
[9] = Half life in mouse plasma at 1 uM by LC-MS/MS analysis; format: ADME, cell-free
[10] = Intrinsic clearance in human liver microsomes assessed as NADPH-dependent metabolism per mg protein at 1 uM in presence of NADPH by LC-MS/MS analysis; format: ADME, Microsome
[11] = Protein binding in mouse plasma at 5 uM incubated for 5 hrs by LC-MS/MS-based equilibrium dialysis method; format: ADME, cell-free; summary of the method: as §1
[12] = Intrinsic clearance in mouse liver microsomes assessed as NADPH-dependent metabolism per mg protein at 1 uM in presence of NADPH by LC-MS/MS analysis; format: ADME, Microsome
Hepatitis B virus [13] = assay: Disruption of HBV dimeric capsid protein C150 mutant assembly expressed in Escherichia coli BL21 (DE3) assessed as increase in capsid assembly at 20 uM by Sypro orange staining based RT-PCR analysis
Hepatitis B virus [14] = assay: Disruption of HBV dimeric capsid protein C150 mutant assembly expressed in Escherichia coli BL21 (DE3) assessed as increase in capsid aggregation after 1 hr by uranyl acetate staining based transmission electron microscopic analysis
Summary of the method: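 Purified C150 dimer (18 μM) in bicarbonate buffer, with compound or 1% DMSO, assembled by adding an equal volume of 100 mM HEPES pH 7.5, 1 M NaCl, 1 h at room temperature. Assemblies adsorbed to glow-discharged carbon-coated copper grids, negatively stained with 2% uranyl acetate and imaged by TEM for aggregates versus DMSO control.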

[15] = Apparent permeability from apical to basolateral side in human Caco2 cells measured after 20 to 80 mins by LC-MS/MS analysis; format: ADME, cell-based; settings: caco-2
[16] = Oral bioavailability in CD-1 mouse at 10 mg/kg by LC-MS/MS analysis; format: ADME, organism-based; settings: in vivo; for F: mouse
Summary of the method: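 Male CD-1 mice (25–35 g), n = 4 per route; typical doses 2 mg/kg IV and 10 mg/kg PO in DPBS with up to 42% 2-hydroxypropyl-β-cyclodextrin; serial saphenous blood to 24 h (8 points); plasma by LC-MS/MS; non-compartmental analysis; F = (AUCpo/AUCiv)×(Doseiv/Dosepo).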

[17] = Apparent permeability from basolateral to apical side in human Caco2 cells measured after 20 to 80 mins by LC-MS/MS analysis; format: ADME, cell-based; settings: caco-2
[18] = Half life in Dulbecco's phosphate buffered saline at 1 uM by LC-MS/MS analysis; format: physicochemical; summary of the method: as §3

| Compound | CC50 (HepG2) [µM] | EC50 (Hepatitis B virus [1]) [µM] | Activity (Hepatitis B virus [2]) | PPB [3] [%] | intrinsic clearance (CLint) [4] [µL/min] | intrinsic clearance (CLint) [5] [µL/min] | remaining at 24 h, 1 µM [6] [%] | solubility thermodynamic at 72 h [7] [µM] | t1/2 [8] [h] | t1/2 [9] [h] | Microsomal intrinsic clearance [10] [µL/min] | PPB [11] [%] | intrinsic clearance per mg protein [12] [µL/min] | Activity (Hepatitis B virus [13]) | Activity (Hepatitis B virus [14]) | Papp [15] [×10⁻⁶ cm/s] | F [16] [%] | Papp [17] [×10⁻⁶ cm/s] | half-life at 1 µM [18] [h] | bioavailability ([16]; CD-1, mouse) [%] |
| --- | --- | --- | --- | --- | --- | --- | --- | --- | --- | --- | --- | --- | --- | --- | --- | --- | --- | --- | --- | --- |
| O=C(N/C(C(=O)N1CCCCC1)=C(\Cl)c1ccccc1)c1ccccc1 | 61 | 4.8 | Active | – | – | – | – | – | – | – | – | – | – | – | – | – | – | – | – | – |
| CCOC(=O)C1=C(C)NC(c2ncccc2F)=NC1c1ccc(F)cc1Cl (configuration not stated) | > 100 | 0.41 | Active | – | – | – | – | – | – | – | – | – | – | – | – | – | – | – | – | – |
| CC(C)Cc1sc(-c2nccs2)nc1C(=O)NCc1ccc(F)cc1 | 29 | 10 | Active | – | – | – | – | – | – | – | – | – | – | – | – | – | – | – | – | – |
| Cc1c(C(=O)Nc2ccc(F)c(Cl)c2)sc(N)c1C(N)=O | > 100 | 0.31 | Active | 94 | < 0.1 | 1.6 | > 90 | 31 (≈ 10.2 µg/mL) | > 24 | > 24 | 7.6 | 90 | 28 | – | – | – | – | – | – | – |
| Cc1cc(NC(=O)c2sc(N)c(C(N)=O)c2C)ccc1F | > 100 | – | Active | 91 | < 0.1 | 5.2 | > 90 | 31 (≈ 9.53 µg/mL) | > 24 | > 24 | 14 | 82 | 92 | Active | Active | 18.6 | 11 | 26.9 | – | – |
| Cc1ccc(NC(=O)c2sc(N)c(C(N)=O)c2C)cc1 | – | > 10 | inactive | – | – | – | – | – | – | – | – | – | – | – | – | – | – | – | – | – |
| O=C(Nc1ccc(F)c(F)c1)c1cc(S(=O)(=O)NC2CCCC2)ccc1F | 17 | 0.25 | Active | – | – | – | – | – | – | – | – | – | – | – | – | – | – | – | – | – |
| Cc1c(C(=O)Nc2ccccc2)sc(N)c1C(=O)NCc1ccc(C(F)(F)F)cc1 | – | > 10 | Active | – | – | – | – | – | – | – | – | – | – | – | – | – | – | – | – | – |
| Cc1c(C(=O)Nc2ccc(F)c(C(F)F)c2)sc(N)c1C(N)=O | > 100 | – | Active | 89 | 3.2 | 10 | > 90 | 9.5 (≈ 3.26 µg/mL) | > 24 | > 24 | 5.8 | 82 | 22 | – | – | – | 25 | – | – | – |
| Cc1cc(NC(=O)c2sc(N)c(C(N)=O)c2C)ccc1Cl | > 100 | 1.7 | Active | – | – | – | – | – | – | – | – | – | – | – | – | – | – | – | – | – |
| Cc1c(C(=O)Nc2ccccc2)sc(N)c1C(N)=O | > 100 | 3.4 | Active | 86 | 2 | 4.4 | > 90 | 19 (≈ 5.23 µg/mL) | > 24 | > 24 | 5 | 50 | 18 | – | – | – | – | – | > 24 | 31 to 34 |

From ChEMBL document CHEMBL4411305, “5-Aminothiophene-2,4-dicarboxamide analogues as hepatitis B virus capsid assembly effectors” (Eur J Med Chem, 2019)
